The source made the active and inactive calls. The calls are words filed in the database; no cut-off is given here.
Key:
[1] = target: T1, Glucocorticoid receptor (Rattus norvegicus) (UniProt P06536); assay: In vivo glucocorticoid profile, depression of thymus weight in rat at 50 mg/kg peroral dose; type: functional, organism-based; parameters: dose 50 mg/kg
T1 sequence (whole entry): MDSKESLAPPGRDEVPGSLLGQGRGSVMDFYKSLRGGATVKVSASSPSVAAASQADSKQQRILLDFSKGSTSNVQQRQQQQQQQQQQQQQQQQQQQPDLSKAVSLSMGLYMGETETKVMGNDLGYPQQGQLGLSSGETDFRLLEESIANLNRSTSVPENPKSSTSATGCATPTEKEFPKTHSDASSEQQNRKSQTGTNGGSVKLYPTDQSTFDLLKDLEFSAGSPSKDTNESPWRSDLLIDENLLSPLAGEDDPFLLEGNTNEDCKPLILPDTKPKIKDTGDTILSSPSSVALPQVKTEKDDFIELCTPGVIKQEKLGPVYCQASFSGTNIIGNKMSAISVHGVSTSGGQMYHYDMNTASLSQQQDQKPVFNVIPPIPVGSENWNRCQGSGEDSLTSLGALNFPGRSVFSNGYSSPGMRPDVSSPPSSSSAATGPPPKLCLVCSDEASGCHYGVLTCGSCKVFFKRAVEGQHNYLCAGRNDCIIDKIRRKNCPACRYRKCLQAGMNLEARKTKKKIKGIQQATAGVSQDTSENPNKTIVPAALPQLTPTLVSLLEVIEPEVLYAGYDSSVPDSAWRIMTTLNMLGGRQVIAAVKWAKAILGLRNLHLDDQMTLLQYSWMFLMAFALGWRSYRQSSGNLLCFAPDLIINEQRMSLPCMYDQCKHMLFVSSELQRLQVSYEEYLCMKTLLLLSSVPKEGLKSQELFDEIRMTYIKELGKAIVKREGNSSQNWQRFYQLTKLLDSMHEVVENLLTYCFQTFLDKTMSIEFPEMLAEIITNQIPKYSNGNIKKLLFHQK
Method in brief: (§1)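 Two-week oral glucocorticoid profile in rats. Thymus weight, adrenal weight and body weight gain are each expressed as % change from control.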

[2] = target: T1, Glucocorticoid receptor (Rattus norvegicus); assay: In vivo antiinflammatory activity in the rat, alpha-tocopherol filled pouch 25 mg/kg peroral dose; IA = inactive; type: functional, organism-based; parameters: dose 25 mg/kg
Method in brief: (§2)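 Rats receive an air-filled pouch injected with 0.5 mL DL-α-tocopherol. Oral doses are given daily for 7 days, starting on the day of pouch formation, as suspensions in 1% gum tragacanth. ED50 is in mg/kg po.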

[3] = target: T1, Glucocorticoid receptor (Rattus norvegicus); assay: In vivo glucocorticoid profile, depression of body weight gain without altered food consumption in rat at 50 mg/kg peroral dose; type: functional, organism-based; parameters: dose 50 mg/kg; method in brief: as §1
[4] = target: T1, Glucocorticoid receptor (Rattus norvegicus); assay: In vivo glucocorticoid profile, depression of adrenal weight in rat at 50 mg/kg peroral dose; type: functional, organism-based; parameters: dose 50 mg/kg; method in brief: as §1
[5] = target: T1, Glucocorticoid receptor (Rattus norvegicus); assay: In vivo glucocorticoid profile, depression of adrenal weight in rat at 5 mg/kg peroral dose; type: functional, organism-based; parameters: dose 5 mg/kg; method in brief: as §1
[6] = target: T1, Glucocorticoid receptor (Rattus norvegicus); assay: In vivo glucocorticoid profile, depression of body weight gain without altered food consumption in rat at 5 mg/kg peroral dose; type: functional, organism-based; parameters: dose 5 mg/kg; method in brief: as §1
[7] = target: T1, Glucocorticoid receptor (Rattus norvegicus); assay: In vivo glucocorticoid profile, depression of thymus weight in rat at 5 mg/kg peroral dose; type: functional, organism-based; parameters: dose 5 mg/kg; method in brief: as §1
[8] = target: T1, Glucocorticoid receptor (Rattus norvegicus); assay: In vivo glucocorticoid profile, depression of thymus weight in rat at 100 mg/kg peroral dose; type: functional, organism-based; parameters: dose 100 mg/kg; method in brief: as §1
[9] = target: T1, Glucocorticoid receptor (Rattus norvegicus); assay: (§3) In vivo glucocorticoid profile, depression of thymus weight in rat at 25 mg/kg peroral dose; type: functional, organism-based; parameters: dose 25 mg/kg; method in brief: as §1
[10] = target: T1, Glucocorticoid receptor (Rattus norvegicus); assay: (§4) In vivo glucocorticoid profile, depression of adrenal weight in rat at 25 mg/kg peroral dose; type: functional, organism-based; parameters: dose 25 mg/kg; method in brief: as §1
[11] = target: T1, Glucocorticoid receptor (Rattus norvegicus); assay: In vivo glucocorticoid profile, depression of body weight gain without altered food consumption in rat at 25 mg/kg peroral dose; type: functional, organism-based; parameters: dose 25 mg/kg; method in brief: as §1
[12] = target: T1, Glucocorticoid receptor (Rattus norvegicus); assay: In vivo glucocorticoid profile, depression of adrenal weight in rat at 100 mg/kg peroral dose; type: functional, organism-based; parameters: dose 100 mg/kg
Method in brief: (§5)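 Two-week oral dosing test in rats. At the end, thymus weight, adrenal weight and body weight gain are recorded and expressed as % change from control.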

[13] = target: T1, Glucocorticoid receptor (Rattus norvegicus); assay: (§6) In vivo glucocorticoid profile, depression of body weight gain without altered food consumption in rat at 1 mg/kg peroral dose; type: functional, organism-based; parameters: dose 1 mg/kg; method in brief: as §1
[14] = target: T1, Glucocorticoid receptor (Rattus norvegicus); assay: (§7) In vivo glucocorticoid profile, depression of thymus weight in rat at 1 mg/kg peroral dose; type: functional, organism-based; parameters: dose 1 mg/kg; method in brief: as §1
[15] = target: T1, Glucocorticoid receptor (Rattus norvegicus); assay: In vivo anti-inflammatory activity in the rat, alpha-tocopherol filled pouch peroral dose; type: functional, organism-based; method in brief: as §2
[16] = target: T1, Glucocorticoid receptor (Rattus norvegicus); assay: (§8) In vivo glucocorticoid profile, depression of adrenal weight in rat at 1 mg/kg peroral dose; type: functional, organism-based; parameters: dose 1 mg/kg; method in brief: as §1
[17] = target: T1, Glucocorticoid receptor (Rattus norvegicus); assay: as §6; type: functional, organism-based; parameters: dose 1 mg/kg; method in brief: as §5; remark: listed apart in the source
[18] = target: T1, Glucocorticoid receptor (Rattus norvegicus); assay: as §8; type: functional, organism-based; parameters: dose 1 mg/kg; method in brief: as §5; remark: listed apart in the source
[19] = target: T1, Glucocorticoid receptor (Rattus norvegicus); assay: as §7; type: functional, organism-based; parameters: dose 1 mg/kg; method in brief: as §5; remark: listed apart in the source
[20] = target: T1, Glucocorticoid receptor (Rattus norvegicus); assay: as §3; type: functional, organism-based; parameters: dose 25 mg/kg; method in brief: as §5; remark: listed apart in the source
[21] = target: T1, Glucocorticoid receptor (Rattus norvegicus); assay: as §4; type: functional, organism-based; parameters: dose 25 mg/kg; method in brief: as §5; remark: listed apart in the source
[22] = target: T1, Glucocorticoid receptor (Rattus norvegicus); assay: In vivo antiinflammatory activity in the rat, alpha-tocopherol filled pouch peroral dose; IA = inactive; type: functional, organism-based; method in brief: as §2
[23] = target: T1, Glucocorticoid receptor (Rattus norvegicus); assay: Relative binding affinity (RBA) for glucocorticoid receptor from rat liver cytosol by displacement of [3H]-RU-28,362
Method in brief: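 Competitive binding to glucocorticoid receptor in liver cytosol from adrenalectomized rats, with [3H]RU28362 as ligand. RBA is derived from the concentrations of dexamethasone and of competitor giving 50% binding inhibition. A value of zero means binding was too low to measure.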

[24] = target: T1, Glucocorticoid receptor (Rattus norvegicus); assay: In vivo antiinflammatory activity in the rat, alpha-tocopherol filled pouch 48 mg/kg peroral dose; IA = inactive; type: functional, organism-based; parameters: dose 48 mg/kg
[25] = target: T1, Glucocorticoid receptor (Rattus norvegicus); assay: In vivo glucocorticoid profile, depression of thymus weight in rat at 0.2 mg/kg peroral dose; type: functional, organism-based; parameters: dose 0.2 mg/kg; method in brief: as §1
[26] = target: T1, Glucocorticoid receptor (Rattus norvegicus); assay: In vivo glucocorticoid profile, depression of body weight gain without altered food consumption in rat at 0.2 mg/kg peroral dose; type: functional, organism-based; parameters: dose 0.2 mg/kg; method in brief: as §1
[27] = target: T1, Glucocorticoid receptor (Rattus norvegicus); assay: In vivo glucocorticoid profile, depression of adrenal weight in rat at 0.2 mg/kg peroral dose; type: functional, organism-based; parameters: dose 0.2 mg/kg; method in brief: as §1

Row | Change [1] [%] | ED50 [2] | Weight gain [3] | Change [4] [%] | Change [5] [%] | Weight gain [6] | Change [7] [%] | Compound | other results
1 |  |  |  |  | 0 | 0 | 0 | C#CCN1C(=O)N(CC#C)C(=O)C2(CC=C3[C@H](CCC4=Cc5c(cnn5-c5ccc(F)cc5)C[C@@]43C)O2)C1=O | 
2 |  |  |  |  | -64 | -224 | -79 | C[C@]12Cc3cnn(-c4ccc(F)cc4)c3C=C1CC[C@@H]1OC3(CC=C12)C(=O)c1ccccc1C3=O | Weight gain [13]: -129; Change [14]: -61%; ED50 [15]: 10 mg/kg; Change [16]: -56%

Continued, molecule first:

Row | Compound | Change [1] [%] | ED50 [2] | Weight gain [3] | Change [4] [%] | Change [5] [%] | Weight gain [6] | Change [7] [%] | other results
3 | CC(C)N1C(=O)N(C(C)C)C(=O)C2(CC=C3[C@H](CCC4=Cc5c(cnn5-c5ccc(F)cc5)C[C@@]43C)O2)C1=O | 0 | inactive | 0 | 0 |  |  |  | 
4 | CCN1C(=O)N(CC)C(=O)C2(CC=C3[C@H](CCC4=Cc5c(cnn5-c5ccc(F)cc5)C[C@@]43C)O2)C1=O |  | inactive |  |  |  |  |  | Change [8]: -34%; Change [9]: -34%; Change [10]: 0%; Weight gain [11]: 0; Change [12]: -45%
5 | C#C[C@]1(O)CCC2[C@@H]3CCC4=Cc5c(cnn5-c5ccc(F)cc5)C[C@]4(C)C3=CC[C@@]21C (some centres not stated) |  |  |  |  | -60 | -145 | -76 | Weight gain [17]: 0; Change [18]: -35%; Change [19]: -41%
6 | C[C@]12Cc3cnn(-c4ccccc4)c3C=C1CC[C@@H]1OC3(CC=C12)C(=O)c1ccccc1C3=O |  |  |  |  | -38 | -62 | -51 | Change [20]: -62%; Change [21]: -50%; ED50 [22]: inactive; Weight gain [11]: -86
7 | CN1C(=O)N(C)C(=O)C2(CC=C3[C@H](CCC4=Cc5c(cnn5-c5ccncc5)C[C@@]43C)O2)C1=O |  |  |  |  |  |  |  | RBA [23]: 0.72%
8 | C=CCN1C(=O)N(CC=C)C(=O)C2(CC=C3[C@H](CCC4=Cc5c(cnn5-c5ccc(F)cc5)C[C@@]43C)O2)C1=O | -34 |  | -58 | -37 |  |  |  | ED50 [24]: inactive
9 | CCCN1C(=O)N(CCC)C(=O)C2(CC=C3[C@H](CCC4=Cc5c(cnn5-c5ccc(F)cc5)C[C@@]43C)O2)C1=O | 0 | inactive | 0 | 0 |  |  |  | 
10 | CN1C(=O)N(C)C(=O)C2(CC=C3[C@H](CCC4=Cc5c(cnn5-c5ccc(F)cc5)C[C@@]43C)O2)C1=O (stereo in doubt; 12a) |  |  |  |  | -63 | -236 | -83 | Change [25]: -28%; Weight gain [17]: -127; Weight gain [26]: -55; Change [18]: -57%; ED50 [15]: 2 mg/kg; Change [19]: -71%; Change [27]: -25%

Reference: ChEMBL document CHEMBL1126871, “Non-steroidal glucocorticoid-like substances: receptor binding and in vivo activity” (J Med Chem, 1993)
